ChEMBL document CHEMBL1153337, “Small molecule antagonists of the gonadotropin-releasing hormone (GnRH) receptor: structure-activity relationships of small heterocyclic groups appended to the 2-phenyl-4-piperazinyl-benzimidazole template” (Bioorg Med Chem Lett, 2009)

What was measured:
[1] = target: T1, Gonadotropin-releasing hormone receptor (Homo sapiens, UniProt P30968); assay: Displacement of [125I]-(D-Trp6)-GnRH from human GnRH receptor
T1 sequence (P30968 whole entry): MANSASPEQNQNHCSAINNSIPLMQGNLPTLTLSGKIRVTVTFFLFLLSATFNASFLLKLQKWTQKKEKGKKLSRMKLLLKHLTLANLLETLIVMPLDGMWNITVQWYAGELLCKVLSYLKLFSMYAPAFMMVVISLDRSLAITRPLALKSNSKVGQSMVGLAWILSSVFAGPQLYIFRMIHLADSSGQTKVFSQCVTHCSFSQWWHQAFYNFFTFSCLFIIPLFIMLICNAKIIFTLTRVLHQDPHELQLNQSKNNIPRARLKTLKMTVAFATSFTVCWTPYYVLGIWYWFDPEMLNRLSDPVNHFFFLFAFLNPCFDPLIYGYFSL
Method in brief: (§1)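 Competition binding at overexpressed human or rat GnRH receptors against 125I-(D-Trp6)-GnRH; IC50 averaged from two independent experiments run in triplicate.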

[2] = target: T2, Gonadotropin-releasing hormone receptor (Rattus norvegicus, UniProt P30969); assay: Displacement of [125I]-(D-Trp6)-GnRH from rat GnRH receptor; method in brief: as §1
T2 sequence (P30969 whole entry): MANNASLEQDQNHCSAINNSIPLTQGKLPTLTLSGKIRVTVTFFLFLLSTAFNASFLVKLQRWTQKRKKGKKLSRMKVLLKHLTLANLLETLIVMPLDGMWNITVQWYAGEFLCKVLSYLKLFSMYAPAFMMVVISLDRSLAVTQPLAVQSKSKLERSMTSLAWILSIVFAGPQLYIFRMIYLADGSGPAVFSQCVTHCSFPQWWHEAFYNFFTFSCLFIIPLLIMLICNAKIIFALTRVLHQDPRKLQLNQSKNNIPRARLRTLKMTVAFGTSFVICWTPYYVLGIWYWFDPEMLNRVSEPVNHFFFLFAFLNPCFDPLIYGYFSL

[3] = Solubility at pH 7.4; format: physicochemical; details: buffer
[4] = Metabolic stability in rat liver microsomes assessed as half life; format: ADME, Microsome
CYP3A4 = CYP3A4 (Homo sapiens, UniProt P08684); assay: Inhibition of CYP3A4 at 3 uM; format: ADME
CYP2D6 = CYP2D6 (Homo sapiens, UniProt P10635); assay: Inhibition of CYP2D6 at 3 uM; format: ADME
CYP2C9 = CYP2C9 (Homo sapiens, UniProt P11712); assay: Inhibition of CYP2C9 at 3 uM; format: ADME
[5] = Clearance in orchidectomized Sprague-Dawley rat at 1 mg/kg, iv after 1 day; format: ADME, organism-based; design: dose 1 mg/kg, route intravenous; details: male, in vivo
Method in brief: (§2)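 Orchidectomized SD rats, single iv dose of 1 mg/kg in 20% DMSO/PEG 200; one-day PK study.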

[6] = Volume of distribution at steady state in orchidectomized Sprague-Dawley rat at 1 mg/kg, iv after 1 day; format: ADME, organism-based; design: dose 1 mg/kg, route intravenous; details: male, in vivo, read-out: Vdss; method in brief: as §2
[7] = Half life in orchidectomized Sprague-Dawley rat at 1 mg/kg, iv after 1 day; format: ADME, organism-based; design: dose 1 mg/kg, route intravenous; details: male, in vivo; method in brief: as §2
[8] = AUC (0 to alpha) in orchidectomized Sprague-Dawley rat at 30 mg/kg, po after 1 day; format: ADME, organism-based; design: dose 30 mg/kg, route oral; details: male, plasma
Method in brief: (§3)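 Orchidectomized SD rats, single oral dose of 30 mg/kg in PEG 400; iv arm 1 mg/kg in 20% DMSO/PEG 200 for bioavailability; one-day PK study.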

[9] = Half life in orchidectomized Sprague-Dawley rat at 30 mg/kg, po after 1 day; format: ADME, organism-based; design: dose 30 mg/kg, route oral; details: male, in vivo; method in brief: as §3
[10] = Oral bioavailability in orchidectomized Sprague-Dawley rat at 30 mg/kg after 1 day; format: ADME, organism-based; details: male, in vivo; method in brief: as §3
Rattus norvegicus [11] = assay: Change in serum leutinizing hormone level in orchidectomized rat at 30 mg/kg, po after 0.5 hrs relative to control; format: functional
Method in brief: (§4)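 Orchidectomized rats (stable elevated LH after testosterone feedback removal), oral gavage 30 mg/kg in PEG 400 vs vehicle cohort, n = 6 per group; serum LH sampled over 24 h, relative LH with t = 0 set to 100; change = treated minus vehicle average.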

Rattus norvegicus [12] = assay: Change in serum leutinizing hormone level in orchidectomized rat at 30 mg/kg, po after 1 hr relative to control; format: functional; method in brief: as §4
Rattus norvegicus [13] = assay: Change in serum leutinizing hormone level in orchidectomized rat at 30 mg/kg, po after 2 hrs relative to control; format: functional; method in brief: as §4
Rattus norvegicus [14] = assay: Change in serum leutinizing hormone level in orchidectomized rat at 30 mg/kg, po after 4 hrs relative to control; format: functional; method in brief: as §4
Rattus norvegicus [15] = assay: Change in serum leutinizing hormone level in orchidectomized rat at 30 mg/kg, po after 6 hrs relative to control; format: functional; method in brief: as §4
Rattus norvegicus [16] = assay: Change in serum leutinizing hormone level in orchidectomized rat at 30 mg/kg, po after 24 hrs relative to control; format: functional; method in brief: as §4
[17] = target: T1, Gonadotropin-releasing hormone receptor; assay: Antagonist activity at human recombinant GnRH receptor expressed in HEK293 cells assessed as reduction in (D-Trp6)-GnRH-stimulated IP production by whole cell assay; format: functional, cell-based
Method in brief: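 Whole-cell assay, cells stimulated with (D-Trp6)-GnRH; compound-driven reduction of inositol phosphate read as IC50.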

[18] = Reduction in leutinizing hormone release in (D-Trp6)-GnRH-stimulated rat primary pituitary cells by RIA; format: functional, cell-based; details: Pituitary gland cell
Method in brief: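 Primary rat pituitary cells stimulated with (D-Trp6)-GnRH; compound-driven reduction of LH release read as IC50.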

CYP2C9, sequence (P11712 whole entry): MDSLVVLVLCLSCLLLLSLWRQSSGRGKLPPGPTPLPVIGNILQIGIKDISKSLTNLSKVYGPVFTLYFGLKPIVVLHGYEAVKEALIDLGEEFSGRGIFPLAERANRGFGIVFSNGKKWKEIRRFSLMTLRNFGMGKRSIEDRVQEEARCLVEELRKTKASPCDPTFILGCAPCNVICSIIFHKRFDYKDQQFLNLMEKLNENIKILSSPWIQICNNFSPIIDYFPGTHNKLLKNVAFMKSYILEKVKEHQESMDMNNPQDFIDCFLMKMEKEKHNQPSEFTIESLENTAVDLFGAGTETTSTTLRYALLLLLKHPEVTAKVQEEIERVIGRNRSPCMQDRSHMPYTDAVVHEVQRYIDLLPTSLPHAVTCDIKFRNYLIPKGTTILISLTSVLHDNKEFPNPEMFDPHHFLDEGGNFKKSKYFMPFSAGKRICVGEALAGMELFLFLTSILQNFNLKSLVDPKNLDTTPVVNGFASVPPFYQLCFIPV
CYP3A4, sequence (P08684 whole entry): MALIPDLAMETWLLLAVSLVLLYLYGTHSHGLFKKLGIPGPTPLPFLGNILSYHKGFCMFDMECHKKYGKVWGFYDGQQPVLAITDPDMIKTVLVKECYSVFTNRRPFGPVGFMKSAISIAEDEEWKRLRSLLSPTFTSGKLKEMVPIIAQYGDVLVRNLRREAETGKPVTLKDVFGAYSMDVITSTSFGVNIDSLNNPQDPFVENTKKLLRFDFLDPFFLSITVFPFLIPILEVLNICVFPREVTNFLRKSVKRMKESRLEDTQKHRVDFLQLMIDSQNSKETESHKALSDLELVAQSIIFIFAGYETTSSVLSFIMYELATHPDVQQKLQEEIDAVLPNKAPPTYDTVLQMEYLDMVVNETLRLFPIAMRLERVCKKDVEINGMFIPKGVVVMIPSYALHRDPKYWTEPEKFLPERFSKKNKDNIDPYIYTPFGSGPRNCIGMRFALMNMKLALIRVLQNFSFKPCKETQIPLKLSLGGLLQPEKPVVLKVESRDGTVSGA
CYP2D6, sequence (P10635 whole entry): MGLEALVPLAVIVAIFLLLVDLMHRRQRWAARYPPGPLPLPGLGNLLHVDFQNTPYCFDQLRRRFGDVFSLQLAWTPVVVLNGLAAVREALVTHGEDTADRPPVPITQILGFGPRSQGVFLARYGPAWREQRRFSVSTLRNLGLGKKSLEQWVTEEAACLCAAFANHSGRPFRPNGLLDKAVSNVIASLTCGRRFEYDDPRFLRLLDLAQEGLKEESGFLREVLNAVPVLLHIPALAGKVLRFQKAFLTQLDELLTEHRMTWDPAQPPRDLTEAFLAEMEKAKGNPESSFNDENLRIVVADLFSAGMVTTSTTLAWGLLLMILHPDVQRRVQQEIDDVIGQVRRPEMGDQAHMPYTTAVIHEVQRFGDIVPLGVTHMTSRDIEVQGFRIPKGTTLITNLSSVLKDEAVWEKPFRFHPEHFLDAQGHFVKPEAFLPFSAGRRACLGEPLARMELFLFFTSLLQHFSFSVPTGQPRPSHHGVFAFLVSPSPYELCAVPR

IC50 [1]: 7 nM
IC50 [2]: 24 nM
solubility [3]: > 100 µg/mL
half-life [4]: 21 min
inhibition at 3 µM (CYP3A4): 73%
inhibition at 3 µM (CYP2D6): 14%
inhibition at 3 µM (CYP2C9): 27%
clearance [5]: 134 mL/min/kg
Vd [6]: 2.7 L/kg
half-life [7]: 18 min
AUC at 24 h [8]: 3440 ng·h/mL
half-life [9]: 222 min
bioavailability [10]: 93%
IC50 [17]: 14 nM
IC50 [18]: 200 nM
Structure (SMILES): CCn1cnc(CN2CCN(c3cccc4[nH]c(-c5ccc(C(C)(C)C)cc5)nc34)CC2)c1C
Activity (Rattus norvegicus [11]): -0.2
Activity (Rattus norvegicus [12]): -18
Activity (Rattus norvegicus [13]): -52.8
Activity (Rattus norvegicus [14]): 14.5
Activity (Rattus norvegicus [15]): -32.3
Activity (Rattus norvegicus [16]): -3.5
